For orientation: Cmax means the highest concentration seen after dosing. A word on the IC50: it is the concentration at which inhibition is half-maximal. Read a low IC50 as inhibition by little substance. In general, half-life refers to how long it takes for the measured level to halve. A high value points to slow loss. Usually AUC(0-t) stands for the area under the concentration-time curve up to a stated or last time point. High values mean more exposure, low ones less exposure. As a reminder, the bioavailability is the share of a dose that reaches the circulation, judged against a reference dose that is usually intravenous. As a reminder, the MRT last is the average time that molecules of a dose stay in the body.

Experimental findings from ChEMBL document CHEMBL4422627, “Discovery of potent, orally bioavailable ERK1/2 inhibitors with isoindolin-1-one structure by structure-based drug design” (Eur J Med Chem, 2019) are described below.

Mitogen-activated protein kinase 1, sequence (P28482 whole entry): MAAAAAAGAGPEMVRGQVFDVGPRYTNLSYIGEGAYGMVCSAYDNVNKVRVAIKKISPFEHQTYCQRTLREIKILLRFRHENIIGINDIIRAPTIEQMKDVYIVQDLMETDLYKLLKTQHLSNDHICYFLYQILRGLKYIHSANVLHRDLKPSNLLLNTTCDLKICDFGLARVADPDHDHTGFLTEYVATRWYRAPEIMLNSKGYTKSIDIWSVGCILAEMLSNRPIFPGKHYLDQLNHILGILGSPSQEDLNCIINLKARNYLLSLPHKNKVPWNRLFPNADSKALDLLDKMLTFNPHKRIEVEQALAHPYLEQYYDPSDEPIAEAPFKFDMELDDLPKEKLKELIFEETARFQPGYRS

The first data set relates to HCT-116. Kind of data set: Induction of apoptosis in human HCT116 cells assessed as necrotic cells at 1 uM after 72 hrs by annexin V-FITC and propidium iodide staining based flow cytometric analysis (reference value: 0.21%). Type of data set: functional.
Conditions: not given
A digest of the protocol: (§1)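 HCT116 cells treated with compound, PI-stained, and analysed for apoptosis by flow cytometry; means ± SD of three independent experiments, each condition in triplicate.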
(In flow cytometry, cells or beads pass a laser one at a time.)
For the molecule `O=C1c2cc(-c3ccnc(NC4CCOCC4)n3)ccc2CN1C(CO)c1cccc(Cl)c1` (stereo not drawn), the Activity is recorded as 0.12%.

Test system in another data set: not listed separately
Nature of the data set: Cmax in Sprague-Dawley rat at 50 mg/kg, po by LC/MS/MS analysis. Type of data set: ADME, organism-based. On the set-up: dose 50 mg/kg, route oral. The conditions noted are these: in vivo. A digest of the protocol:
(§2)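 Sprague-Dawley rats dosed intravenously at 5 mg/kg or orally at 50 mg/kg; pharmacokinetic parameters derived from the plasma concentration data.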
For `Cl.O=C1c2cc(-c3ccnc(NC4CCOCC4)n3)ccc2CN1C(CO)c1cccc(Cl)c1` (stereo not drawn), the Cmax came to 1920 ng/mL.
On to `Cl.O=C1c2cc(-c3ccnc(NC4CCOCC4)n3)ccc2CN1Cc1cccc(Cl)c1`, for which the Cmax stood at 747 ng/mL.

The test system of a further data set is HCT-116. Kind of data set: Antitumor activity against human HCT116 cells xenografted in Balb/c nude mouse assessed as tumor growth inhibition at 50 mg/kg, po qd for 30 days and measured every 3 days by calliper method relative to control. In kind it is functional. The conditions noted are these: HCT-116, po, read-out: TGI. A digest of the protocol: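 Nude mice bearing HCT-116 xenografts; test article given as hydrochloride salt, 50 mg/kg orally once daily for 30 days; efficacy expressed as percent tumor growth inhibition.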
In general terms: A xenograft is tissue or cells of one species grown in another, often human tumour cells in immunodeficient mice.
Take `O=C1c2cc(-c3ccnc(NC4CCOCC4)n3)ccc2CN1C(CO)c1cccc(Cl)c1` (stereo not drawn): the inhibition in vivo at 50 mg/kg worked out at 71%.

Another data set concerns HCT-116. Nature of the data set: Induction of apoptosis in human HCT116 cells assessed as late apoptotic cells at 1 uM after 72 hrs by annexin V-FITC and propidium iodide staining based flow cytometric analysis (reference value: 1.20%). Type of data set: functional.
Conditions: not given
The essentials:
as §1
Regarding `O=C1c2cc(-c3ccnc(NC4CCOCC4)n3)ccc2CN1C(CO)c1cccc(Cl)c1` (stereo not drawn), the Activity came out at 10.4%.

The next data set relates to HCT-116. Kind of data set: Antiproliferative activity against human HCT116 cells after 72 hrs by MTT assay. In kind it is functional, cell-based. The conditions noted are these: HCT-116, 72 h. (In general: Tetrazolium dyes change colour on reduction, which living cells bring about.)
As for `Cn1cc(Nc2nccc(-c3ccc4c(c3)C(=O)N(Cc3cccc(Cl)c3)C4)n2)cn1`, the IC50 came to 148 nM.
For the molecule `O=C1c2cc(-c3ccnc(NC4CCOCC4)n3)ccc2CN1C(CO)c1cccc(Cl)c1` (stereo not drawn), it took 155 nM to reach half-maximal inhibition (IC50). The IC50 values of the last two molecules are within 1.5-fold of each other.

The subject of another data set is COLO 205. Kind of data set: Antiproliferative activity against human COLO205 cells after 72 hrs by MTT assay. Type of data set: functional, cell-based. Particulars: COLO 205, 72 h.
`Cn1cc(Nc2nccc(-c3ccc4c(c3)C(=O)N(Cc3cccc(Cl)c3)C4)n2)cn1` had an IC50 of 204 nM.
On the same count and under the same terms, the figure for `O=C1c2cc(-c3ccnc(NC4CCOCC4)n3)ccc2CN1C(CO)c1cccc(Cl)c1` (stereo not drawn) is 194 nM.

For another data set, the system named is HCT-116. Kind of data set: Induction of apoptosis in human HCT116 cells assessed as early apoptotic cells at 1 uM after 72 hrs by annexin V-FITC and propidium iodide staining based flow cytometric analysis (reference value: 3.88%).
Conditions: not given
In kind it is functional. A digest of the protocol:
as §1
In the case of `O=C1c2cc(-c3ccnc(NC4CCOCC4)n3)ccc2CN1C(CO)c1cccc(Cl)c1` (stereo not drawn), the Activity is 27.7%.

The next data set concerns HCT-116. Nature of the data set: Induction of apoptosis in human HCT116 cells assessed as viable cells at 1 uM after 72 hrs by annexin V-FITC and propidium iodide staining based flow cytometric analysis (reference value: 94.3%). Type of data set: functional. Particulars: HCT-116, 72 h, read-out: Activity. The essentials: as §1
On to `O=C1c2cc(-c3ccnc(NC4CCOCC4)n3)ccc2CN1C(CO)c1cccc(Cl)c1` (stereo not drawn), for which the viability at 1 µM is 61.3%.

Test system in another data set: not listed separately
Nature of the data set: Half life in Sprague-Dawley rat at 50 mg/kg, po by LC/MS/MS analysis. Particulars: in vivo. Type of data set: ADME, organism-based. The essentials: as §2
In turn, `Cl.O=C1c2cc(-c3ccnc(NC4CCOCC4)n3)ccc2CN1C(CO)c1cccc(Cl)c1` (stereo not drawn) gave a half-life of 3.6 h.
Still for that read-out and setting: the figure for `Cl.O=C1c2cc(-c3ccnc(NC4CCOCC4)n3)ccc2CN1Cc1cccc(Cl)c1` is 0.37 h.

The next data set concerns K562. Nature of the data set: Antiproliferative activity against human K562 cells after 72 hrs by MTT assay. In kind it is functional, cell-based. Particulars: K562, 72 h.
In turn, `Cn1cc(Nc2nccc(-c3ccc4c(c3)C(=O)N(Cc3cccc(Cl)c3)C4)n2)cn1` returned an IC50 of 2740 nM.
The molecule `O=C1c2cc(-c3ccnc(NC4CCOCC4)n3)ccc2CN1C(CO)c1cccc(Cl)c1` (stereo not drawn) returned an IC50 of 3190 nM. This IC50 and that of the molecule before are within 1.5-fold of each other.

A further data set deals with HCT-116. Kind of data set: Cell cycle arrest in human HCT116 cells assessed as accumulation at G2/M phase at 1 uM after 72 hrs by annexin V-FITC and propidium iodide staining based flow cytometric analysis (reference value: 43.5%). In kind it is functional.
Conditions: not given
As for `O=C1c2cc(-c3ccnc(NC4CCOCC4)n3)ccc2CN1C(CO)c1cccc(Cl)c1` (stereo not drawn), the Activity worked out at 29.5%.

Test system in a further data set: not listed separately
Kind of data set: AUC (0 to t) in Sprague-Dawley rat at 50 mg/kg, po by LC/MS/MS analysis. In kind it is ADME, organism-based. The conditions noted are these: in vivo. The essentials: as §2
As to `Cl.O=C1c2cc(-c3ccnc(NC4CCOCC4)n3)ccc2CN1C(CO)c1cccc(Cl)c1` (stereo not drawn), the AUC(0-t) came to 8380 ng·h/mL.
Same read-out and setting: the figure for `Cl.O=C1c2cc(-c3ccnc(NC4CCOCC4)n3)ccc2CN1Cc1cccc(Cl)c1` is 1280 ng·h/mL.

Test system in a further data set: not listed separately
Kind of data set: Oral bioavailability in Sprague-Dawley rat at 50 mg/kg by LC/MS/MS analysis. Type of data set: ADME, organism-based. Particulars: in vivo. A digest of the protocol: as §2
Take `Cl.O=C1c2cc(-c3ccnc(NC4CCOCC4)n3)ccc2CN1C(CO)c1cccc(Cl)c1` (stereo not drawn): the bioavailability amounted to 22.5%.
Same read-out and setting: the same measure for `Cl.O=C1c2cc(-c3ccnc(NC4CCOCC4)n3)ccc2CN1Cc1cccc(Cl)c1`: 6.9%.

Test system in another data set: not listed separately
Nature of the data set: MRT (0 to t) in Sprague-Dawley rat at 50 mg/kg, po by LC/MS/MS analysis. In kind it is ADME, organism-based. The conditions noted are these: in vivo. A digest of the protocol:
as §2
As for `Cl.O=C1c2cc(-c3ccnc(NC4CCOCC4)n3)ccc2CN1C(CO)c1cccc(Cl)c1` (stereo not drawn), the MRT last was determined as 3.4 h.
Molecule `Cl.O=C1c2cc(-c3ccnc(NC4CCOCC4)n3)ccc2CN1Cc1cccc(Cl)c1` yielded an MRT last of 1.2 h. Against the preceding molecule, the MRT last is about 2.8-fold lower.

The next data set concerns SW626. Nature of the data set: Antiproliferative activity against human SW626 cells after 72 hrs by MTT assay. Type of data set: functional, cell-based. Particulars: SW626, 72 h.
On to `Cn1cc(Nc2nccc(-c3ccc4c(c3)C(=O)N(Cc3cccc(Cl)c3)C4)n2)cn1`, for which the IC50 came to 209 nM.
The same measure, in the same setting: the same measure for `O=C1c2cc(-c3ccnc(NC4CCOCC4)n3)ccc2CN1C(CO)c1cccc(Cl)c1` (stereo not drawn): 247 nM.

Another data set deals with HCT-116. Kind of data set: Cell cycle arrest in human HCT116 cells assessed as accumulation at G0/G1 phase at 1 uM after 72 hrs by annexin V-FITC and propidium iodide staining based flow cytometric analysis (reference value: 44.3%). In kind it is functional.
Conditions: not given
As to `O=C1c2cc(-c3ccnc(NC4CCOCC4)n3)ccc2CN1C(CO)c1cccc(Cl)c1` (stereo not drawn), the Activity turned out to be 58%.

The target of another data set is Mitogen-activated protein kinase 3 (Homo sapiens, UniProt P27361). Nature of the data set: Inhibition of ERK1 (unknown origin) using […] as substrate after 40 mins by ADP-Glo luminescence assay.
Mitogen-activated protein kinase 3, sequence (P27361 whole entry): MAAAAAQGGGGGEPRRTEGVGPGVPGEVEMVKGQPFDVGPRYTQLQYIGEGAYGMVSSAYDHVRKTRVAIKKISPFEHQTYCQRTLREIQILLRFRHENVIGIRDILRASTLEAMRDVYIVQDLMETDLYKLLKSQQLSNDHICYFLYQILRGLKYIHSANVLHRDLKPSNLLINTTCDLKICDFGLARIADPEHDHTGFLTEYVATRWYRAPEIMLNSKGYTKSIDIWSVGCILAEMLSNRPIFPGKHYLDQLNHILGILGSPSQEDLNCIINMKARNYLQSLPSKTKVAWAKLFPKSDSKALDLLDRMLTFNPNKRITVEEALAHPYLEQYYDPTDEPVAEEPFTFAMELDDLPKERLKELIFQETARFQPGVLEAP
Conditions: not given
The molecule `Cn1cc(Nc2nccc(-c3ccc4c(c3)C(=O)N(Cc3cccc(Cl)c3)C4)n2)cn1` showed an IC50 of 21 nM.
`O=C1c2cc(-c3ccnc(NC4CCOCC4)n3)ccc2CN1C(CO)c1cccc(Cl)c1` (stereo not drawn) displayed an IC50 of 1.5 nM. This IC50 is about 14-fold lower than that of the molecule before.

Test system in a further data set: not listed separately
Nature of the data set: Toxicity against Balb/c nude mouse xenografted with human HCT116 cells assessed as reduction in body weight at 50 mg/kg, po qd for 30 days and measured every 3 days. Particulars: in vivo. In kind it is organism-based. A digest of the protocol:
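HCT-116 xenograft nude mice dosed at 50 mg/kg orally once daily for 30 days; body weight recorded every 3 days.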
Take `O=C1c2cc(-c3ccnc(NC4CCOCC4)n3)ccc2CN1C(CO)c1cccc(Cl)c1` (stereo not drawn): the Activity result is “Non-Toxic”.

A further data set concerns the target Mitogen-activated protein kinase 1 (Homo sapiens, UniProt P28482). Kind of data set: Inhibition of ERK2 (unknown origin) using […] as substrate after 40 mins by ADP-Glo luminescence assay.
Conditions: not given
`Cn1cc(Nc2nccc(-c3ccc4c(c3)C(=O)N(Cc3cccc(Cl)c3)C4)n2)cn1` registered an IC50 of 3.6 nM. In other words, the single-digit nanomolar range.
On to `O=C1c2cc(-c3ccnc(NC4CCOCC4)n3)ccc2CN1C(CO)c1cccc(Cl)c1` (stereo not drawn), for which the IC50 amounted to 0.7 nM.

The test system of another data set is NCM460. Kind of data set: Cytotoxicity against human NCM460 cells assessed as reduction in cell viability at 10000 nM after 72 hrs by MTT assay. In kind it is cell-based. The conditions noted are these: ncm460, 72 h, 10 µM.
On to `O=C1c2cc(-c3ccnc(NC4CCOCC4)n3)ccc2CN1C(CO)c1cccc(Cl)c1` (stereo not drawn), for which the Activity result is given as “Non-Toxic”.

The subject of a further data set is WM 266-4. Nature of the data set: Antiproliferative activity against human WM266.4 cells after 72 hrs by MTT assay. Particulars: WM 266-4, 72 h. In kind it is functional, cell-based.
In turn, `Cn1cc(Nc2nccc(-c3ccc4c(c3)C(=O)N(Cc3cccc(Cl)c3)C4)n2)cn1` gave an IC50 of 174 nM.
`O=C1c2cc(-c3ccnc(NC4CCOCC4)n3)ccc2CN1C(CO)c1cccc(Cl)c1` (stereo not drawn) gave an IC50 of 260 nM.
